Data published in ChEMBL document CHEMBL1817593, “C5'-Alkyl Substitution Effects on Digitoxigenin α-l-Glycoside Cancer Cytotoxicity” (ACS Med Chem Lett, 2011).

Assays:
Type in all cases: functional
NCI-H460 [1] = experiment: Induction of apoptosis in human NCI-H460 cells in serum free medium at 50 nM after 12 hrs by Hoechst 33342/propidium iodide staining based fluorescence microscopy
Summary of the method: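 NCI-H460 cells exposed to a single 50 nM concentration for 12 h. Cells stained with Hoechst 33342 and propidium iodide. Blue cells with condensed or fragmented nuclei were scored as apoptotic and red, ruptured cells as necrotic. Result given as % apoptotic cell death; N = 6, one-way ANOVA.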

NCI-H460 [2] = experiment: Cytotoxicity against human NCI-H460 cells assessed as cell death in serum free medium at 25 nM after 12 hrs by Hoechst 33342/propidium iodide staining based fluorescence microscopy
Summary of the method: (§1)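 NCI-H460 human lung cancer cells exposed 12 h to 10 nM–10 μM drug, including a 50 nM single-concentration test. Nuclei were stained with Hoechst 33342 and necrotic cells with propidium iodide. Apoptotic cells were scored by condensed or fragmented blue nuclei and necrotic cells by red PI staining. Total cell death (apoptosis plus necrosis) was recorded; N = 6.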

NCI-H460 [3] = experiment: Cytotoxicity against human NCI-H460 cells assessed as cell death in serum free medium at 100 nM after 12 hrs by Hoechst 33342/propidium iodide staining based fluorescence microscopy; summary of the method: as §1
NCI-H460 [4] = experiment: Cytotoxicity against human NCI-H460 cells assessed as cell death in serum free medium at 1000 nM after 12 hrs by Hoechst 33342/propidium iodide staining based fluorescence microscopy; summary of the method: as §1
NCI-H460 [5] = experiment: Cytotoxicity against human NCI-H460 cells assessed as cell death in serum free medium at 10000 nM after 12 hrs by Hoechst 33342/propidium iodide staining based fluorescence microscopy; summary of the method: as §1
NCI-H460 [6] = experiment: Cytotoxicity against human NCI-H460 cells assessed as cell viability at 1 nM after 48 hrs by MTT assay; details: NCI-H460, 48 h, read-out: Activity
Summary of the method: (§2)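 Viability of NCI-H460 cells was measured by MTT (mitochondrial enzymatic activity) after 48 h exposure, within a dose series spanning 1 nM–10 μM. N = 9, analysed by two-way ANOVA.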

NCI-H460 [7] = experiment: Cytotoxicity against human NCI-H460 cells assessed as cell viability at 25 nM after 48 hrs by MTT assay; details: NCI-H460, 48 h, read-out: Activity; summary of the method: as §2
NCI-H460 [8] = experiment: Cytotoxicity against human NCI-H460 cells assessed as cell viability at 50 nM after 48 hrs by MTT assay; details: NCI-H460, 48 h, read-out: Activity; summary of the method: as §2
NCI-H460 [9] = experiment: Cytotoxicity against human NCI-H460 cells assessed as cell viability at 500 nM after 48 hrs by MTT assay; details: NCI-H460, 48 h, read-out: Activity; summary of the method: as §2
CCRF-CEM = experiment: Cytotoxicity against human CCRF-CEM cells after 48 hrs by sulforhodamine B assay
HL-60(TB) = experiment: Cytotoxicity against human HL-60(TB) cells after 48 hrs by sulforhodamine B assay; details: HL-60, 48 h
MOLT-4 = experiment: Cytotoxicity against human MOLT4 cells after 48 hrs by sulforhodamine B assay; details: MOLT-4, 48 h
RPMI-8226 = experiment: Cytotoxicity against human RPMI8226 cells after 48 hrs by sulforhodamine B assay; details: RPMI-8226, 48 h
HOP-62 = experiment: Cytotoxicity against human HOP62 cells after 48 hrs by sulforhodamine B assay; details: HOP-62, 48 h
HOP-92 = experiment: Cytotoxicity against human HOP92 cells after 48 hrs by sulforhodamine B assay; details: HOP-92, 48 h
NCI-H23 = experiment: Cytotoxicity against human NCI-H23 cells after 48 hrs by sulforhodamine B assay; details: NCI-H23, 48 h
COLO 205 = experiment: Cytotoxicity against human COLO205 cells after 48 hrs by sulforhodamine B assay; details: COLO 205, 48 h
HCT-116 = experiment: Cytotoxicity against human HCT116 cells after 48 hrs by sulforhodamine B assay; details: HCT-116, 48 h
HCT-15 = experiment: Cytotoxicity against human HCT15 cells after 48 hrs by sulforhodamine B assay; details: HCT-15, 48 h
SW-620 = experiment: Cytotoxicity against human SW620 cells after 48 hrs by sulforhodamine B assay; details: SW-620, 48 h
SF-268 = experiment: Cytotoxicity against human SF268 cells after 48 hrs by sulforhodamine B assay; details: SF-268, 48 h
SF-295 = experiment: Cytotoxicity against human SF295 cells after 48 hrs by sulforhodamine B assay; details: SF-295, 48 h
SNB-19 = experiment: Cytotoxicity against human SNB19 cells after 48 hrs by sulforhodamine B assay; details: SNB-19, 48 h
SNB-75 = experiment: Cytotoxicity against human SNB75 cells after 48 hrs by sulforhodamine B assay; details: SNB-75, 48 h
U-251 = experiment: Cytotoxicity against human U251 cells after 48 hrs by sulforhodamine B assay; details: U-251, 48 h
PC-3 = experiment: Cytotoxicity against human PC3 cells after 48 hrs by sulforhodamine B assay; details: PC-3, 48 h
DU-145 = experiment: Cytotoxicity against human DU145 cells after 48 hrs by sulforhodamine B assay; details: DU-145, 48 h
MDA-MB-435 = experiment: Cytotoxicity against human MDA-MB-435 melanoma cells after 48 hrs by sulforhodamine B assay; details: MDA-MB-435, 48 h
SK-MEL-2 = experiment: Cytotoxicity against human SK-MEL-2 cells after 48 hrs by sulforhodamine B assay; details: SK-MEL-2, 48 h
SK-MEL-28 = experiment: Cytotoxicity against human SK-MEL-28 cells after 48 hrs by sulforhodamine B assay; details: SK-MEL-28, 48 h
UACC-257 = experiment: Cytotoxicity against human UACC257 cells after 48 hrs by sulforhodamine B assay; details: UACC-257, 48 h
UACC-62 = experiment: Cytotoxicity against human UACC62 cells after 48 hrs by sulforhodamine B assay; details: UACC-62, 48 h
IGROV-1 = experiment: Cytotoxicity against human IGROV1 cells after 48 hrs by sulforhodamine B assay; details: IGROV-1, 48 h
OVCAR-4 = experiment: Cytotoxicity against human OVCAR4 cells after 48 hrs by sulforhodamine B assay; details: OVCAR-4, 48 h
OVCAR-8 = experiment: Cytotoxicity against human OVCAR8 cells after 48 hrs by sulforhodamine B assay; details: OVCAR-8, 48 h
CAKI-1 = experiment: Cytotoxicity against human Caki1 cells after 48 hrs by sulforhodamine B assay; details: CAKI-1, 48 h
SN12C = experiment: Cytotoxicity against human SN12C cells after 48 hrs by sulforhodamine B assay
TK-10 = experiment: Cytotoxicity against human TK10 cells after 48 hrs by sulforhodamine B assay; details: TK-10, 48 h
MDA-MB-231 = experiment: Cytotoxicity against human MDA-MB-231 cells after 48 hrs by sulforhodamine B assay; details: MDA-MB-231, 48 h

SMILES: CC(C)C[C@@H]1O[C@@H](O[C@H]2CC[C@@]3(C)[C@H](CC[C@@H]4[C@@H]3CC[C@]3(C)[C@@H](C5=CC(=O)OC5)CC[C@]43O)C2)CC[C@H]1O
- Activity (NCI-H460 [1]): 9.2821%
- Activity (NCI-H460 [2]): 12.41%
- Activity (NCI-H460 [3]): 17.69%
- Activity (NCI-H460 [4]): 94.8%
- Activity (NCI-H460 [5]): 100%
- viability at 0.001 µM (NCI-H460 [6]): 81.8%
- viability at 0.025 µM (NCI-H460 [7]): 36.6%
- viability at 0.05 µM (NCI-H460 [8]): 25.1%
- viability at 0.5 µM (NCI-H460 [9]): 4.88%
- GI50 (CCRF-CEM): 28.5 nM
- GI50 (HL-60(TB)): 18.3 nM
- GI50 (MOLT-4): 13.1 nM
- GI50 (RPMI-8226): 35.6 nM
- GI50 (HOP-62): 23.1 nM
- GI50 (HOP-92): 74.2 nM
- GI50 (NCI-H23): 25.7 nM
- GI50 (COLO 205): 170 nM
- GI50 (HCT-116): 26.1 nM
- GI50 (HCT-15): 40.3 nM
- GI50 (SW-620): 32 nM
- GI50 (SF-268): 26.3 nM
- GI50 (SF-295): 24.9 nM
- GI50 (SNB-19): 58.9 nM
- GI50 (SNB-75): 85.3 nM
- GI50 (U-251): 39.7 nM
- GI50 (PC-3): 46.3 nM
- GI50 (DU-145): 16.6 nM
- GI50 (MDA-MB-435): 35.1 nM
- GI50 (SK-MEL-2): 115 nM
- GI50 (SK-MEL-28): 133 nM
- GI50 (UACC-257): 31.3 nM
- GI50 (UACC-62): 50.5 nM
- GI50 (IGROV-1): 29.9 nM
- GI50 (OVCAR-4): 85.5 nM
- GI50 (OVCAR-8): 29.6 nM
- GI50 (CAKI-1): 24.4 nM
- GI50 (SN12C): 23.7 nM
- GI50 (TK-10): 28.6 nM
- GI50 (MDA-MB-231): 225 nM

SMILES: CC(C)[C@@H]1O[C@@H](O[C@H]2CC[C@@]3(C)[C@H](CC[C@@H]4[C@@H]3CC[C@]3(C)[C@@H](C5=CC(=O)OC5)CC[C@]43O)C2)CC[C@H]1O
- Activity (NCI-H460 [1]): 11.993%
- Activity (NCI-H460 [2]): 12.07%
- Activity (NCI-H460 [3]): 18.89%
- Activity (NCI-H460 [4]): 90.66%
- Activity (NCI-H460 [5]): 100%
- viability at 0.001 µM (NCI-H460 [6]): 81.1%
- viability at 0.025 µM (NCI-H460 [7]): 30.1%
- viability at 0.05 µM (NCI-H460 [8]): 22.2%
- viability at 0.5 µM (NCI-H460 [9]): 6.35%
- GI50 (CCRF-CEM): 33.1 nM
- GI50 (HL-60(TB)): 14.3 nM
- GI50 (MOLT-4): 16.9 nM
- GI50 (RPMI-8226): 78.4 nM
- GI50 (HOP-62): 31.1 nM
- GI50 (HOP-92): 79.8 nM
- GI50 (NCI-H23): 29.4 nM
- GI50 (COLO 205): 207 nM
- GI50 (HCT-116): 21.5 nM
- GI50 (HCT-15): 62.2 nM
- GI50 (SW-620): 42.8 nM
- GI50 (SF-268): 26.3 nM
- GI50 (SF-295): 28.6 nM
- GI50 (SNB-19): 185 nM
- GI50 (SNB-75): 92.6 nM
- GI50 (U-251): 82.9 nM
- GI50 (PC-3): 61.9 nM
- GI50 (DU-145): 19.5 nM
- GI50 (MDA-MB-435): 82.8 nM
- GI50 (SK-MEL-2): 170 nM
- GI50 (SK-MEL-28): 252 nM
- GI50 (UACC-257): 122 nM
- GI50 (UACC-62): 119 nM
- GI50 (IGROV-1): 54.2 nM
- GI50 (OVCAR-4): 123 nM
- GI50 (OVCAR-8): 56.2 nM
- GI50 (CAKI-1): 20.8 nM
- GI50 (SN12C): 23.7 nM
- GI50 (TK-10): 53.8 nM
- GI50 (MDA-MB-231): 259 nM
